Data: ChEMBL document CHEMBL6071151, “Discovery of Inhibitors Targeting Protein-Protein Interaction between Bacterial RNA Polymerase and NusG as Novel Antimicrobials” (J Med Chem, 2024)

Experiments:
Type in all cases: functional
Enterococcus faecalis = experiment: Antimicrobial activity against Enterococcus faecalis ATCC 19433 assessed as reduction in microbial growth measured after 20 hrs by CLSI based broth microdilution method
In short: (§1)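 Broth microdilution per CLSI in cation-adjusted Mueller-Hinton broth. Two-fold serial dilutions from 256 to 0.25 μg/mL, inoculum about 5 × 10⁵ CFU/mL. Read after 20 h at 37 °C. MIC is the lowest concentration with no visible growth. Run in duplicate.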

Staphylococcus aureus [1] = experiment: Antimicrobial activity against Staphylococcus aureus ATCC 25923 assessed as reduction in microbial growth measured after 20 hrs by CLSI based broth microdilution method; in short: as §1
Staphylococcus aureus [2] = experiment: Antimicrobial activity against Staphylococcus aureus ATCC 29213 assessed as reduction in microbial growth measured after 20 hrs by CLSI based broth microdilution method; in short: as §1
Streptococcus pneumoniae = experiment: Antimicrobial activity against Streptococcus pneumoniae ATCC 49619 assessed as reduction in microbial growth measured after 20 hrs by CLSI based broth microdilution method
Klebsiella pneumoniae = experiment: Antimicrobial activity against Klebsiella pneumoniae ATCC 700603 assessed as reduction in microbial growth measured after 20 hrs by CLSI based broth microdilution method; in short: as §1
Acinetobacter baumannii = experiment: Antimicrobial activity against Acinetobacter baumannii ATCC 19606 assessed as reduction in microbial growth measured after 20 hrs by CLSI based broth microdilution method; in short: as §1
Pseudomonas aeruginosa = experiment: Antimicrobial activity against Pseudomonas aeruginosa ATCC 27853 assessed as reduction in microbial growth measured after 20 hrs by CLSI based broth microdilution method; in short: as §1
Enterobacter cloacae = experiment: Antimicrobial activity against Enterobacter cloacae ATCC 13047 assessed as reduction in microbial growth measured after 20 hrs by CLSI based broth microdilution method; in short: as §1
Escherichia coli = experiment: Antimicrobial activity against Escherichia coli ATCC 25922 assessed as reduction in microbial growth measured after 20 hrs by CLSI based broth microdilution method; in short: as §1

Compound | MIC (Enterococcus faecalis) [µg/mL] | MIC (Staphylococcus aureus [1]) [µg/mL] | MIC (Staphylococcus aureus [2]) [µg/mL] | MIC (Streptococcus pneumoniae) [µg/mL] | MIC (Klebsiella pneumoniae) [µg/mL] | MIC (Acinetobacter baumannii) [µg/mL] | MIC (Pseudomonas aeruginosa) [µg/mL] | MIC (Enterobacter cloacae) [µg/mL] | MIC (Escherichia coli) [µg/mL]
OC(CNCCNc1nccc(C(F)(F)F)n1)COc1ccccc1 (stereo not drawn) | > 256 | > 256 | > 256 | 128 | > 256 | > 256 | > 256 | > 256 | > 256
OC(CNCCNc1ccccc1C(F)(F)F)COCc1ccc(C(F)(F)F)cc1 (stereo not drawn) | 64 | 64 | 64 | 32 | > 256 | 64 | > 256 | 128 | 64
OC(CNCCNc1cccc(C(F)(F)F)c1)COc1ccc(C(F)(F)F)cc1 (stereo not drawn) | > 256 | > 256 | > 256 | > 256 | > 256 | > 256 | > 256 | > 256 | > 256
OC(CNCCNc1nccc(C(F)(F)F)n1)COc1ccc(C(F)(F)F)cc1 (stereo not drawn) | 64 | 64 | 64 | 32 | > 256 | 128 | > 256 | > 256 | > 256
O=S(=O)(NCCNCC(O)COc1ccc(C(F)(F)F)cc1)c1ccccc1C(F)(F)F (stereo not drawn) | 64 | 64 | 64 | 32 | > 256 | 64 | > 256 | 128 | 64
O=[N+]([O-])c1ccc(OCC(O)CNCCNc2ccc(C(F)(F)F)cn2)cc1 (stereo not drawn) | 128 | 32 | 32 | 64 | > 256 | 128 | > 256 | 128 | 128
O=[N+]([O-])c1ccc(OCC(O)CNCCNc2nccc(C(F)(F)F)n2)cc1 (stereo not drawn) | 256 | 256 | 128 | 128 | > 256 | > 256 | > 256 | > 256 | > 256
N#Cc1ccccc1NCCNCC(O)COc1ccc(C(F)(F)F)cc1 (stereo not drawn) | 128 | 128 | 128 | 64 | > 256 | 128 | > 256 | 128 | 16
O=[N+]([O-])c1ccccc1NCCNCC(O)COc1ccc(C(F)(F)F)cc1 (stereo not drawn) | 128 | 128 | 128 | 32 | > 256 | > 256 | > 256 | 128 | > 256
OC(CNCCNc1ccc(C(F)(F)F)cn1)CNc1ccc(C(F)(F)F)cc1 (stereo not drawn) | 16 | 32 | 32 | 16 | > 256 | 32 | > 256 | 64 | 64
OC(CNCCNc1ccc(C(F)(F)F)cn1)COc1ccc(C(F)(F)F)cc1 (stereo not drawn) | 64 | 64 | 32 | 16 | > 256 | 64 | > 256 | > 256 | 64
O=[N+]([O-])c1ccc(NCCNCC(O)COCc2ccc(C(F)(F)F)cc2)nc1 (stereo not drawn) | 128 | 128 | 64 | 64 | 256 | 128 | > 256 | 128 | 128
O=[N+]([O-])c1ccc(OCC(O)CNCCNc2cc(C(F)(F)F)ccn2)cc1 (stereo not drawn) | 128 | 128 | 128 | 64 | > 256 | > 256 | > 256 | 256 | > 256
N#Cc1ccc(OCC(O)CNCCNc2ccccc2C(F)(F)F)cc1 (stereo not drawn) | > 256 | > 256 | 128 | 128 | > 256 | > 256 | > 256 | > 256 | > 256
COc1ccc(OCC(O)CNCCNc2nccc(C(F)(F)F)n2)cc1 (stereo not drawn) | > 256 | > 256 | > 256 | 256 | > 256 | > 256 | > 256 | > 256 | > 256
OC(CNCCNc1ccccc1C(F)(F)F)COc1ccccc1C(F)(F)F (stereo not drawn) | 32 | 64 | 32 | 32 | > 256 | 64 | > 256 | 64 | 64
O=[N+]([O-])c1ccc(OCC(O)CNCCNc2ncccn2)cc1 (stereo not drawn) | > 256 | > 256 | > 256 | > 256 | > 256 | > 256 | > 256 | > 256 | > 256
O=[N+]([O-])c1ccc(OCC(O)CNCCNc2ccc(F)cn2)cc1 (stereo not drawn) | > 256 | > 256 | > 256 | > 256 | > 256 | > 256 | > 256 | > 256 | > 256
OC(CNCCNc1ccccc1C(F)(F)F)COc1cccc(C(F)(F)F)c1 (stereo not drawn) | 16 | 32 | 32 | 16 | > 256 | 32 | > 256 | 32 | 32
O=[N+]([O-])c1ccc(OCC(O)CNCCNc2cccc(C(F)(F)F)n2)cc1 (stereo not drawn) | 128 | 128 | 64 | 32 | > 256 | 256 | > 256 | 256 | 256
OC(CNCCNc1ccc(C(F)(F)F)cn1)COCc1cccc(C(F)(F)F)c1 (stereo not drawn) | 64 | 64 | 32 | 32 | > 256 | 128 | > 256 | 256 | 64
OC(CNCCNc1ccccc1C(F)(F)F)COCc1ccccc1C(F)(F)F (stereo not drawn) | > 256 | > 256 | 128 | 128 | > 256 | > 256 | > 256 | > 256 | > 256
